FLuc inhib CS: inhibits firefly luciferase, flagging false hits in luciferase inhibition screens. P08659. ATPLite firefly luciferase biochemical luminescence, 10 min. inhibition, % at 10 µM. 1.5% of 200,000 active;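 active means inhibition above about 50% when tested at 10 µM, limit read from the data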
Target sequence (P08659 whole entry, looked up): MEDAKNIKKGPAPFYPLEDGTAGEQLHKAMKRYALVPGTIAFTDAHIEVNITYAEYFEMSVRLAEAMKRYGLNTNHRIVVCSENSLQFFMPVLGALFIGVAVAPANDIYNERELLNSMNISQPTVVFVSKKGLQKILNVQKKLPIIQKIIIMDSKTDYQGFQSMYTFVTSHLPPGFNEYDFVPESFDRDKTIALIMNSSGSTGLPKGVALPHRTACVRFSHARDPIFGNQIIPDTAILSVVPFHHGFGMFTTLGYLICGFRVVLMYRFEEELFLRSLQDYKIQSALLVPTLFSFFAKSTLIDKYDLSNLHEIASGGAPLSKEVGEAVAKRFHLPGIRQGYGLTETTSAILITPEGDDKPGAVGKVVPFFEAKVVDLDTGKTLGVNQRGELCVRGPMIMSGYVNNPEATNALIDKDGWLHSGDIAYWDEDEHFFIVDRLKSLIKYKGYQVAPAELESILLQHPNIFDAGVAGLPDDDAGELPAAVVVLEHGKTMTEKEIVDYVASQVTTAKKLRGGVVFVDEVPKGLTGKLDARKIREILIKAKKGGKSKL
NF-kB neuron act: raises NF-kB expression in human neuronal cells; NF-kB reporter expression; active compounds read high; fold change at 12.5 µM; 1.6% of 190,000 active; in the data active means fold change above about 3.3
STAT1 act: increases IFN-gamma driven STAT1 reporter signal | 2.6% of 200,000 active | activation (% of control), % at 5.5 µM | AID 932 | NIH 3T3 STAT1-luciferase reporter, luminescence; 100% = IFN-gamma alone, no compound;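 active means activation above the screen-wide mean activation plus 3 SD, cut at about 130% in these data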
APP 5'UTR act: activates APP 5'UTR luciferase reporter. SH-SY5Y APP 5'UTR luciferase reporter, luminescence; zero percent = DMSO vehicle wells. activation, % at 2 µM. 1% of 190,000 active;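 active means activation above a set limit, based on mean plus 3 SD of controls, cut at about 140% in these data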
FLuc stim CS: firefly luciferase counter-screen for stimulation assays | 200,000 tested, under 10 active | P08659 | AID 1027 | ATPlite luciferase biochemical, luminescence, 10 min; 0 = ATP-free wells, 1 = DMSO control | activation factor at 10 µM;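 active means luciferase activation factor, scaled between plate controls, of at least 2 with compound at 10 µM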
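System: luciferase plus luciferin reagent, cell-free; medium: PBS as buffer for the ATP substrate; dosing: test compounds dosed from 2 mM stocks in 100% DMSO; timing: 10 min post-reagent at room temperature; measured by: luminescence measurement of luciferase light output; evaluation: luciferase activation, seen as luminescence increase over controls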
STAT1 act conf: STAT1 activation, confirmation assay; shares compounds with STAT1 act; activation (% of control), % at 5.7 µM; 97% of 1,200 active; NIH 3T3 STAT1-luciferase reporter, IFN-gamma potentiation, luminescence; 100% = IFN-gamma EC80 alone, no compound;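 active means activation above a set limit carried over from the earlier primary STAT1 screen, cut at about 140% in these data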
NFkB act: NF-kappaB activation in STAT1 activator counter-screen; shares compounds with STAT1 act; HEK293T NF-kB luciferase reporter, TNF-alpha stimulated, luminescence; 100% = TNF-alpha with vehicle only; activation (% of control), % at 5.7 µM; 43% of 1,200 active; AID 1306;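 active means activation above the mean of solvent-only control wells plus 3 SD, set per campaign, cut at about 130% in these data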;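 further: TNF-alpha given at a submaximal dose yielding about 80% of full reporter signal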
STAT3 act 2: counter-screen for STAT1 activators: human STAT3 activation; shares compounds with STAT1 act; U3A cells STAT3-luciferase reporter, IL-6, luminescence; cells lack STAT1; 100 = IL-6 alone, no compound effect; activation (% of control), % at 5.7 µM; 46% of 1,200 active;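 active means activation above the solvent-only control well mean plus 3 SD, set per plate batch, cut at about 110% in these data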;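 further: higher means more STAT3 reporter activation so hits are non-selective activators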
Each line names hits and unclear results; the compound was inactive in the other large screens (follow-up assays come after a bar, where shown). Shown are actives, neighbours in structure and some others; about 4.1% of the full set was active somewhere.

COc1ccccc1N(C)S(=O)(=O)c1ccc(C(=O)OCC(=O)N2CCC2)cc1	none
O=c1c(-c2nc3ccccc3s2)cccn1Cc1ccccc1	NF-kB neuron act 3.72, STAT1 act 161.2 | STAT1 act conf 210.6 | NFkB act inactive | STAT3 act 2 inactive
Cc1cccnc1Nc1nc(-c2ccc(O)cc2)cs1	NF-kB neuron act 7.36, STAT1 act 151.1 | STAT1 act conf 204.7 | NFkB act 141.4 | STAT3 act 2 110.8
CC1CCN(C(=O)/C=C/c2ccc(C(C)(C)C)cc2)CC1	none
CCOC(=O)C1=C(O)/C(=C/c2ccccn2)SC1=Nc1ccc(Cl)cc1	none
COc1ccc(OCC(=O)Nc2cccc(-c3nc4ccccc4[nH]3)c2)cc1	none
CC(=O)Nc1cccc(-c2csc(Nc3ccc(C)cn3)n2)c1	FLuc inhib CS 70.7, NF-kB neuron act 7.59, STAT1 act 216.8, APP 5'UTR act 206.1 | STAT1 act conf 329.1 | NFkB act 139.4 | STAT3 act 2 inactive
CCOc1nc(C)ccc1-c1noc(-c2ccccn2)n1	none
CCn1c(SCC(=O)NC2CCS(=O)(=O)C2)nnc1-c1ccccc1 (stereo not drawn)	none
COCCNC(=O)/C(C#N)=C/c1ccc2c(c1)OCO2	none
O=C(NC(=S)Nc1ccccn1)c1ccc([N+](=O)[O-])cc1	FLuc inhib CS 59, STAT1 act 182 | STAT1 act conf 191 | NFkB act inactive | STAT3 act 2 inactive
CC(=O)Nc1cc2c(ccc3ccccc32)oc1=O	none
COc1cccc(NC(=O)Nc2ccc(C(C)(C)C)cc2)c1	NF-kB neuron act 4.3, STAT1 act 151 | STAT1 act conf 178 | NFkB act inactive | STAT3 act 2 inactive
N#CCC(=O)Nc1nc(-c2ccc3c(c2)OCCO3)cs1	STAT1 act 165.4 | STAT1 act conf 169.2 | NFkB act inactive | STAT3 act 2 113.2
COc1ccc(-c2cc3ncc(-c4ccccc4)c(N)n3n2)cc1	FLuc inhib CS 78.7, STAT1 act 156.4, APP 5'UTR act 225.2 | STAT1 act conf 197.5 | NFkB act inactive | STAT3 act 2 inactive
Cc1ccnc(NC(=S)NC(=O)c2cccs2)c1	FLuc inhib CS 87, NF-kB neuron act 3.7, STAT1 act 237 | STAT1 act conf 263 | NFkB act 166 | STAT3 act 2 132
O=C(Nc1cc2c(ccc3ccccc32)oc1=O)C1CCCCC1	none
CC(=Nc1ccc(C)cc1)c1sc2ccccc2c1O	FLuc inhib CS 85.2, NF-kB neuron act 4.79, STAT1 act 153.9, APP 5'UTR act 196.8 | STAT1 act conf 247.9 | NFkB act inactive | STAT3 act 2 inactive
O=C(Nc1cccc(Cl)c1)c1ccc2c(=O)n3c(nc2c1)CCCCC3	STAT1 act 162, APP 5'UTR act 202 | STAT1 act conf 180 | NFkB act inactive | STAT3 act 2 inactive
Cc1cccc2cc3c(NC(=O)CC(C)C)nn(C)c3nc12	none
Cc1ccc2c(c1)N=C(c1ccc(F)cc1)CO2	STAT1 act 163.8 | STAT1 act conf 195.2 | NFkB act 143.8 | STAT3 act 2 111.1
O=[N+]([O-])c1ccc(Cc2nnc(-c3ccc(F)cc3)o2)cc1	none
O=C1c2ccccc2NC(c2cnc3ccccc3n2)N1O (stereo not drawn)	NF-kB neuron act 6.92, STAT1 act 158.9 | STAT1 act conf 209.0 | NFkB act inactive | STAT3 act 2 inactive
O=C(O)c1ccc(N/N=C/c2cccc(F)c2)cc1	NF-kB neuron act 5.03, STAT1 act 161.0 | STAT1 act conf 202.8 | NFkB act inactive | STAT3 act 2 117.7
Cc1cc(C(=O)Nc2sc3c(c2C#N)CCCCC3)cs1	NF-kB neuron act 4.2, STAT1 act 176, APP 5'UTR act 159 | STAT1 act conf 255 | NFkB act 146 | STAT3 act 2 111
CC(=O)Nc1ccc2c(c1)C(=O)c1ccccc1C2=O	NF-kB neuron act 3.9, STAT1 act 156, APP 5'UTR act 186 | STAT1 act conf 203 | NFkB act 139 | STAT3 act 2 inactive
Cc1cc(NCCOCCO)n2ncc(-c3ccc(Cl)cc3)c2n1	NF-kB neuron act 3.6, STAT1 act 177, APP 5'UTR act 152 | STAT1 act conf 265 | NFkB act 135 | STAT3 act 2 133
CCN(CC)C(=O)c1cc(C(C)(C)C)c(O)c(C(C)(C)C)c1	none
NNC(=O)c1ccc2nc(-c3ccc(Br)cc3)cn2c1	STAT1 act 162 | STAT1 act conf 208 | NFkB act inactive | STAT3 act 2 115
Cc1csc2ncc(C(=O)N3CCCc4ccccc43)c(=O)n12	none
Cc1csc2nc(CSc3ccc(Cl)cc3)cn12	NF-kB neuron act 5.99, STAT1 act 153.3, APP 5'UTR act 149.2 | STAT1 act conf 198.2 | NFkB act 135.3 | STAT3 act 2 inactive
COc1cc(C=C(C(C)=O)C(C)=O)ccc1O	none
CCn1c(C)nc2cc(C(=O)NNC(=S)Nc3ccccc3)ccc21	STAT1 act 160.0, APP 5'UTR act 184.9 | STAT1 act conf 228.0 | NFkB act 141.3 | STAT3 act 2 118.2
Cc1cccn2c(=O)c3cc(C#N)c(=O)n(CC4CCCO4)c3nc12 (stereo not drawn)	none
Cc1cc(/C=C2/C(=O)N(C)C(=S)N2C)ccc1N1CCCC1	STAT1 act 175 | STAT1 act conf 168 | NFkB act 135 | STAT3 act 2 146
COc1ccc(CCNC(=O)c2ccc(CN3CCOCC3)cc2)cc1	none
Clc1ccc(OCc2nc(-c3ccncc3)no2)c(Br)c1	NF-kB neuron act 4.04, STAT1 act 152.3, APP 5'UTR act 250.4 | STAT1 act conf 233.3 | NFkB act 140.6 | STAT3 act 2 122.9
O=C(CN1N=C(c2ccc(Cl)cc2)CCC1=O)NCc1cccnc1	none
CCN(CC)c1ccc(C=C(c2nnnn2-c2ccc(C)cc2)c2nnnn2-c2ccc(C)cc2)cc1	none
CSc1ncc(CN2CCc3c([nH]c4ccccc34)C2c2cccc(O)c2)cn1 (stereo not drawn)	none
N#CC1=C(N)N(c2ncn[nH]2)C2=C(C(=O)CCC2)C1c1ccccc1 (stereo not drawn)	none
COc1ccc(Cl)cc1NC(=O)C(C)N(C)Cc1cccc(Cl)c1Cl (stereo not drawn)	none
O=C(Nc1ccc(NC(=O)c2cccs2)cn1)c1ccccc1	NF-kB neuron act 3.8, STAT1 act 153, APP 5'UTR act 136 | STAT1 act conf 201 | NFkB act inactive | STAT3 act 2 115

Source: PubChem
